# Assay results published in ChEMBL document CHEMBL1124674, “Chemical and biological properties of a new series of cis-diammineplatinum(II) antitumor agents containing three nitrogen donors: cis-[Pt(NH3)2(N-donor)Cl]+” (J Med Chem, 1989).
# Legend:
# Format in all cases: functional, organism-based
# Mus musculus [1] = test: Compound is tested against sarcoma 180 ascites (S180a) in female CFW mice, and evaluated for the best percent of increase in life span at optimal dose of 8 mg/kg; parameters: dose 8 mg/kg
# Outline: (§1)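 Female CFW mice (18-25 g) were inoculated ip with 2×10^6 S180a cells on day 0. Single ip dose in 0.5 mL water on day 1, over 6 dose-doublings up to 320 mg/kg, 6 mice per dose. Controls got water; the cisplatin control got 8 mg/kg in 0.15 M NaCl. Run for twice control MST, with survivors counted dead then. %ILS, ≥50% = active.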
# Mus musculus [2] = test: Compound is tested against sarcoma 180 ascites (S180a) in female CFW mice, and evaluated for the best percent of increase in life span at optimal dose of 80 mg/kg; parameters: dose 80 mg/kg; outline: as §1
# Mus musculus [3] = test: Compound is tested against sarcoma 180 ascites (S180a) in female CFW mice, and evaluated for the best percent of increase in life span at optimal dose of 40 mg/kg; parameters: dose 40 mg/kg; outline: as §1
# Mus musculus [4] = test: Compound is tested against sarcoma 180 ascites (S180a) in female CFW mice, and evaluated for the best percent of increase in life span at optimal dose of 160 mg/kg; parameters: dose 160 mg/kg; outline: as §1
# Mus musculus [5] = test: Compound is tested against sarcoma 180 ascites (S180a) in female CFW mice, and evaluated for the best percent of increase in life span at optimal dose of 320 mg/kg; parameters: dose 320 mg/kg; outline: as §1
substance,measurement,setting,value
CISPLATIN,ILS,Mus musculus [1],81%
[Pt(NH3)2(N1-pyridine)Cl]Cl,ILS,Mus musculus [2],17%
cis[Pt(NH3)2(N1-3-hydroxypyridine)Cl]Cl,ILS,Mus musculus [2],69%
cis[Pt(NH3)2(N1-4-bromopyridine)Cl]Cl,ILS,Mus musculus [2],102%
cis[Pt(NH3)2(N1-4-chloropyridine)Cl]Cl,ILS,Mus musculus [3],77%
cis[Pt(NH3)2(N1-4-methylpyridine)Cl]Cl,ILS,Mus musculus [3],83%
cis[Pt(NH3)2(N1-6-methoxy-3-hydroxy-hydroxypyridine)Cl]Cl H2O,ILS,Mus musculus [2],93%
cis[Pt(NH3)2(N1-6-methyl-hydroxypyridine)Cl]Cl,ILS,Mus musculus [4],93%
cis[Pt(NH3)2(N1-cytisine)Cl]Cl,ILS,Mus musculus [2],92%
cis[Pt(NH3)2(N1-hydroxypyridine)Cl]Cl H2O,ILS,Mus musculus [4],97%
cis[Pt(NH3)2(N1-methyl isonicotinate)Cl]Cl,ILS,Mus musculus [2],31%
cis[Pt(NH3)2(N1-pyridine)Cl]Cl,ILS,Mus musculus [3],103%
same,ILS,Mus musculus [2],26%
cis[Pt(NH3)2(N3-1-beta-D-arabinofuranosylcytocin)Cl]NO3.H2O,ILS,Mus musculus [4],51%
cis[Pt(NH3)2(N3-1-methylcytosine)Cl]NO3,ILS,Mus musculus [3],73%
"cis[Pt(NH3)2(N3-2,deoxycytidine)Cl]Cl",ILS,Mus musculus [2],85%
cis[Pt(NH3)2(N3-5-methylcytosine)Cl]NO3,ILS,Mus musculus [4],84%
cis[Pt(NH3)2(N3-cytidinepyridine)Cl]NO3,ILS,Mus musculus [5],30%
"cis[Pt(NH3)2(N7-2,deoxyguanosine)Cl]NO3; H2O",ILS,Mus musculus [2],88%
cis[Pt(NH3)2(N7-guanosine)Cl]NO3,ILS,Mus musculus [4],79%
